Test results from ChEMBL document CHEMBL1155465, “"Viologen" dendrimers as antiviral agents: the effect of charge number and distance” (J Med Chem, 2010).

Key:
[1] = Selectivity index, ratio of CC50 for human MT4 cells to EC50 for HIV1 3B; format: toxicity, cell-based; settings: read-out: Ratio CC50/EC50
How it was run: (§1)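 MT-4 cells in RPMI 1640 with 10% heat-inactivated FCS, 2 mM L-glutamine, 0.1% bicarbonate and gentamicin, seeded at 6 × 10⁵ cells/mL final with virus or mock infection. Viability read by MTT after 5 days at 540 and 690 nm, using the median OD of three wells. CC50 is 50% loss of mock-infected OD540. EC50 is 50% inhibition of virus-induced CPE. SI = CC50/EC50. Mean ± SD of ≥2 experiments.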

[2] = test system: Human immunodeficiency virus 1; assay: Antiviral activity against HIV1 3B infected in human MT4 cells after 5 days by MTT assay; format: functional, organism-based; settings: Human immunodeficiency virus 1, 3B, MT4, 120 h; how it was run: as §1
[3] = test system: Human immunodeficiency virus 2; assay: Antiviral activity against HIV2 ROD infected in human MT4 cells after 5 days by MTT assay; format: functional, organism-based; settings: Human immunodeficiency virus 2, ISOLATE ROD, MT4, 120 h; how it was run: as §1
[4] = Cytotoxicity against human MT4 cells after 5 days by MTT assay; format: cell-based; how it was run: as §1
[5] = test system: Simian immunodeficiency virus; assay: Antiviral activity against SIV MAC251 infected in human MT4 cells after 5 days by MTT assay; format: functional, organism-based; settings: MAC251, MT4, 120 h; how it was run: as §1

Row | SMILES | selectivity ratio [1] | EC50 [2] [µM] | EC50 [3] [µM] | CC50 at 120 h [4] [µM] | EC50 [5] [µM]
1 | C=C[n+]1ccc(-c2ccncc2)cc1 | < 1 | > 15.9 | > 15.9 | 15.9 | 
2 | CCC[n+]1ccc(-c2ccncc2)cc1 | < 1 | > 363 | > 363 | > 363 | 
3 | OCc1cc(CO)cc(-[n+]2ccc(-c3cc[n+](-c4cc(CO)cc(CO)c4)cc3)cc2)c1 | < 1 | > 2.7 | > 2.7 | 2.7 | 
4 | C=C[n+]1ccc(-c2cc[n+](C)cc2)cc1 | < 1 | > 26.1 | > 26.1 | 26.1 | 
5 | BrCC[n+]1ccc(-c2cc[n+](CCBr)cc2)cc1 | 3.5 | 5.88 | > 20.6 | 20.6 | > 20.6
6 | C=C[n+]1ccc(-c2cc[n+](CCc3ccc([N+](=O)[O-])cc3)cc2)cc1 | < 1 | > 0.4 | > 0.4 | 0.4 | 
7 | CC[n+]1ccc(-c2ccncc2)cc1 | < 1 | > 282 | > 282 | 281 | 
8 | CC[n+]1ccc(-c2cc[n+](Cc3ccc(CBr)cc3)cc2)cc1 | < 1 | > 0.9 | > 0.9 | 0.9 | 
9 | C=C[n+]1ccc(-c2cc[n+](Cc3cc(C[n+]4ccc(-c5cc[n+](C=C)cc5)cc4)cc(C[n+]4ccc(-c5cc[n+](C=C)cc5)cc4)c3)cc2)cc1 | < 1 | > 33.4 | > 33.4 | 33.4 | 
10 | BrCc1cc(CBr)cc(-[n+]2ccc(-c3cc[n+](-c4cc(CBr)cc(CBr)c4)cc3)cc2)c1 | < 1 | > 148 | > 148 | > 148 | 
11 | NCCC[n+]1ccc(-c2cc[n+](CCCN)cc2)cc1 | < 1 | > 3.3 | > 3.3 | 3.3 | 
12 | NCCC[n+]1ccc(-c2ccncc2)cc1 | < 1 | > 346 | > 346 | > 346 | 
13 | NCCC[n+]1ccc(-c2cc[n+](Cc3ccccc3)cc2)cc1 | < 1 | > 0.9 | > 0.9 | 0.9 | 
14 | C[n+]1ccc(-c2cc[n+](CBr)cc2)cc1 | < 1 | > 5.1 | > 5.1 | 5.1 | 
15 | CC[n+]1ccc(-c2cc[n+](Cc3cc(CO)cc(C[n+]4ccc(-c5cc[n+](CC)cc5)cc4)c3)cc2)cc1 | < 1 | > 10.6 | > 10.6 | 10.6 | 
16 | CC[n+]1ccc(-c2cc[n+](Cc3cc(C[n+]4ccc(-c5cc[n+](CC)cc5)cc4)cc(C[n+]4ccc(-c5cc[n+](CC)cc5)cc4)c3)cc2)cc1 | < 1 | > 81.1 | > 81.1 | > 81.1 | 
17 | C[n+]1ccc(-c2cc[n+](C)cc2)cc1 | < 1 | > 25.2 | > 25.2 | 25.2 | 
18 | BrCC[n+]1ccc(-c2ccncc2)cc1 | < 1 | > 79.2 | > 79.2 | 79.2 | 
19 | C=C[n+]1ccc(-c2cc[n+](Cc3ccccc3)cc2)cc1 | < 1 | > 2.7 | > 2.7 | 2.7 | 
